# How the values were obtained:
# Histamine H4 receptor [1] = molecular target: T1, Histamine H4 receptor (Homo sapiens, UniProt Q9H3N8); experiment: Agonist activity at human H4 receptor; conditions: read-out: EC50
# Histamine H4 receptor [2] = molecular target: T1, Histamine H4 receptor; experiment: Antagonist activity at human histamine H4 receptor expressed in SK-N-MC cells assessed as reduction of histamine-induced inhibition of cAMP-mediated beta-galactosidase reporter gene activity treated 10 mins prior to histamine challenge by microplate reader analysis; type: functional, cell-based; conditions: read-out: pA2 (converted)
# Histamine H4 receptor [3] = molecular target: T1, Histamine H4 receptor; experiment: Displacement of [3H]histamine from human recombinant histamine H4 receptor expressed in SK-N-MC cells after 45 mins by competition binding analysis; type: cell-based
# [4] = molecular target: Voltage-gated inwardly rectifying potassium channel KCNH2 (Homo sapiens, UniProt Q12809); experiment: Inhibition of human ERG channel transfected in HEK293 cells assessed as reduction in delayed rectifier current by patch clamp assay; type: cell-based
# Summary of the method: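 The delayed rectifier current (IKr) was recorded in hERG-transfected HEK293 cells with the compound at 3 μM.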
# Histamine H4 receptor [5] = molecular target: T2, Histamine H4 receptor (Mus musculus, UniProt Q91ZY2); experiment: Partial agonist activity at mouse histamine H4 receptor
# T2 sequence (Q91ZY2 whole entry): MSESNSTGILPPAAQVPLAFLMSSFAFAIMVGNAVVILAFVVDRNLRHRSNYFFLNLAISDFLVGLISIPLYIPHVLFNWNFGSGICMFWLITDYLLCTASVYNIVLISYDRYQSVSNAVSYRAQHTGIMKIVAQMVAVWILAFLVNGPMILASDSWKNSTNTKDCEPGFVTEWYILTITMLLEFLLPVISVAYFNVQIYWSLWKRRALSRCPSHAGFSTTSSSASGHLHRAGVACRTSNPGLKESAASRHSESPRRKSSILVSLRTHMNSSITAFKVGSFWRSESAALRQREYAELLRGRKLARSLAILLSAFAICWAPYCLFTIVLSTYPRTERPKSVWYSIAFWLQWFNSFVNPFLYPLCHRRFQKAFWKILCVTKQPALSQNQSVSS
# Histamine H4 receptor [6] = molecular target: T2, Histamine H4 receptor; experiment: Antagonist activity at mouse histamine H4 receptor expressed in SK-N-MC cells assessed as reduction of histamine-induced inhibition of cAMP-mediated beta-galactosidase reporter gene activity treated 10 mins prior to histamine challenge by microplate reader analysis; type: functional, cell-based; conditions: read-out: pA2 (converted)
# [7] = Half life in beagle dog at 2 mg/kg, iv; type: ADME, organism-based, Canis lupus familiaris; parameters: dose 2 mg/kg, route intravenous; conditions: in vivo
# [8] = Initial plasma concentration in beagle dog at 2 mg/kg, iv; type: ADME, organism-based, Canis lupus familiaris; parameters: dose 2 mg/kg, route intravenous
# [9] = Cmax in beagle dog at 10 mg/kg, po; type: ADME, organism-based, Canis lupus familiaris; parameters: dose 10 mg/kg, route oral; conditions: in vivo
# [10] = AUC in beagle dog at 10 mg/kg, po; type: ADME, organism-based, Canis lupus familiaris; parameters: dose 10 mg/kg, route oral; conditions: plasma
# [11] = Permeability from basolateral to apical side in human Caco cells; type: ADME, cell-based; conditions: Caco-2, read-out: permeability
# [12] = Half life in rat at 10 mg/kg, po; type: ADME, organism-based; parameters: dose 10 mg/kg, route oral; conditions: in vivo
# [13] = Clearance in rat at 2 mg/kg, iv; type: ADME, organism-based; parameters: dose 2 mg/kg, route intravenous; conditions: in vivo
# Rattus norvegicus [14] = experiment: Volume of distribution at steady state in Sprague-Dawley rat at 2 mg/kg, iv; type: ADME, organism-based; parameters: dose 2 mg/kg, route intravenous; conditions: in vivo
# [15] = Initial plasma concentration in Sprague-Dawley rat at 2 mg/kg, iv; type: ADME, organism-based; parameters: dose 2 mg/kg, route intravenous
# [16] = Half life in beagle dog at 10 mg/kg, po; type: ADME, organism-based, Canis lupus familiaris; parameters: dose 10 mg/kg, route oral; conditions: in vivo
# [17] = Oral bioavailability in Sprague-Dawley rat at 10 mg/kg; type: ADME, organism-based; conditions: in vivo
# Histamine H3 receptor = Histamine H3 receptor (Homo sapiens, UniProt Q9Y5N1); experiment: Displacement of [3H]N-alpha-methylhistamine from human recombinant histamine H3 receptor expressed in SK-N-MC cells after 45 mins by competition binding analysis; type: cell-based
# [18] = Tmax in beagle dog at 10 mg/kg, po; type: ADME, organism-based, Canis lupus familiaris; parameters: dose 10 mg/kg, route oral; conditions: in vivo
# [19] = Oral bioavailability in rat at 10 mg/kg; type: ADME, organism-based; conditions: in vivo
# [20] = Oral bioavailability in beagle dog at 10 mg/kg; type: ADME, organism-based, Canis lupus familiaris; conditions: in vivo
# [21] = Cmax in rat at 10 mg/kg, po; type: ADME, organism-based; parameters: dose 10 mg/kg, route oral; conditions: in vivo
# [22] = Tmax in Sprague-Dawley rat at 10 mg/kg, po; type: ADME, organism-based; parameters: dose 10 mg/kg, route oral; conditions: in vivo
# Canis familiaris [23] = experiment: AUC in beagle dog at 2 mg/kg, iv; type: ADME, organism-based, Canis lupus familiaris, Plasma; parameters: dose 2 mg/kg, route intravenous; conditions: in vivo
# Histamine H4 receptor [24] = molecular target: T2, Histamine H4 receptor; experiment: Displacement of [3H]histamine from mouse histamine H4 receptor expressed in SK-N-MC cells after 45 mins by competition binding analysis; type: cell-based
# Summary of the method: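 Transfected cells expressing the H4 receptor, competition against [3H]histamine. Ki is the geometric mean of at least three independent determinations (each in triplicate), calculated by the Cheng–Prusoff equation.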
# [25] = Half life in rat microsomes; type: ADME, Microsome
# [26] = Half life in human microsomes; type: ADME, Microsome
# [27] = Half life in rat at 2 mg/kg, iv; type: ADME, organism-based; parameters: dose 2 mg/kg, route intravenous; conditions: in vivo
# [28] = Volume of distribution at steady state in rat at 2 mg/kg, iv; type: ADME, organism-based; parameters: dose 2 mg/kg, route intravenous; conditions: in vivo, read-out: Vdss
# Rattus norvegicus [29] = experiment: Clearance in Sprague-Dawley rat at 2 mg/kg, iv; type: ADME, organism-based; parameters: dose 2 mg/kg, route intravenous; conditions: in vivo
# hERG (KCNH2) = hERG (KCNH2) (Homo sapiens, UniProt Q12809); experiment: Inhibition of human ERG channel transfected in HEK293 cells assessed as reduction in delayed rectifier current at 3 uM by patch clamp assay; type: cell-based; conditions: HEK293 cells transfected with human ERG channel
# [30] = Half life in Sprague-Dawley rat at 10 mg/kg, po; type: ADME, organism-based; parameters: dose 10 mg/kg, route oral; conditions: in vivo
# Canis familiaris [31] = experiment: Clearance in beagle dog at 2 mg/kg, iv; type: ADME, organism-based, Canis lupus familiaris; parameters: dose 2 mg/kg, route intravenous; conditions: in vivo
# [32] = Permeability from apical to basolateral side in human Caco cells; type: ADME, cell-based; conditions: Caco-2, read-out: permeability
# [33] = AUC in Sprague-Dawley rat at 2 mg/kg, iv; type: ADME, organism-based; parameters: dose 2 mg/kg, route intravenous; conditions: plasma
# [34] = AUC in Sprague-Dawley rat at 10 mg/kg, po; type: ADME, organism-based; parameters: dose 10 mg/kg, route oral; conditions: plasma
# [35] = Volume of distribution at steady state in beagle dog at 2 mg/kg, iv; type: ADME, organism-based, Canis lupus familiaris; parameters: dose 2 mg/kg, route intravenous; conditions: in vivo, read-out: Vdss
# [36] = AUC in rat at 2 mg/kg, iv; type: ADME, organism-based; parameters: dose 2 mg/kg, route intravenous; conditions: plasma
# Rattus norvegicus [37] = experiment: Half life in Sprague-Dawley rat at 2 mg/kg, iv; type: ADME, organism-based; parameters: dose 2 mg/kg, route intravenous; conditions: in vivo
# [38] = Cmax in Sprague-Dawley rat at 10 mg/kg, po; type: ADME, organism-based; parameters: dose 10 mg/kg, route oral; conditions: in vivo
# T1 sequence (Q9H3N8 whole entry): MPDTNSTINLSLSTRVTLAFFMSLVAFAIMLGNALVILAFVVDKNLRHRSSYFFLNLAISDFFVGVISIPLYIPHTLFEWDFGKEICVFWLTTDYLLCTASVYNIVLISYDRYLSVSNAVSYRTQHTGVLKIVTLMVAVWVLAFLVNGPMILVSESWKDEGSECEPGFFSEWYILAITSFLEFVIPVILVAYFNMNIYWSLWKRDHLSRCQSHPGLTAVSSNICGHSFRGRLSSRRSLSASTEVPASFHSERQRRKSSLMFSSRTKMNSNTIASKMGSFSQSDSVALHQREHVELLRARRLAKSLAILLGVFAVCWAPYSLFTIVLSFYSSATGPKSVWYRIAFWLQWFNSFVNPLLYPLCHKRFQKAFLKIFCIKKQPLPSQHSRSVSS
# Chain of Histamine H3 receptor (Q9Y5N1 whole entry): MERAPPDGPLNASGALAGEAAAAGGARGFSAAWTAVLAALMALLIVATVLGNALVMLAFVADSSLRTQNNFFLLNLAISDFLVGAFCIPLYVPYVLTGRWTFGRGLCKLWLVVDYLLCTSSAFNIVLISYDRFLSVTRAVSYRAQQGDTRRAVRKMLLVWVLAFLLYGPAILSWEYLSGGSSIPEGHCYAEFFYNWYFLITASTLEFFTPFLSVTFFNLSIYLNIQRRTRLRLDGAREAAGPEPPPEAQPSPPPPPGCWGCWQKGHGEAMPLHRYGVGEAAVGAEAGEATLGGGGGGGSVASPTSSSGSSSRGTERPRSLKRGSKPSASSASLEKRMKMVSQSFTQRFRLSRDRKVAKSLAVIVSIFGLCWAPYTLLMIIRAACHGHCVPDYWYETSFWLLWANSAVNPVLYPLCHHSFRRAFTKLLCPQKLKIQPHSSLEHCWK
# Chain of Voltage-gated inwardly rectifying potassium channel KCNH2 (Q12809 whole entry): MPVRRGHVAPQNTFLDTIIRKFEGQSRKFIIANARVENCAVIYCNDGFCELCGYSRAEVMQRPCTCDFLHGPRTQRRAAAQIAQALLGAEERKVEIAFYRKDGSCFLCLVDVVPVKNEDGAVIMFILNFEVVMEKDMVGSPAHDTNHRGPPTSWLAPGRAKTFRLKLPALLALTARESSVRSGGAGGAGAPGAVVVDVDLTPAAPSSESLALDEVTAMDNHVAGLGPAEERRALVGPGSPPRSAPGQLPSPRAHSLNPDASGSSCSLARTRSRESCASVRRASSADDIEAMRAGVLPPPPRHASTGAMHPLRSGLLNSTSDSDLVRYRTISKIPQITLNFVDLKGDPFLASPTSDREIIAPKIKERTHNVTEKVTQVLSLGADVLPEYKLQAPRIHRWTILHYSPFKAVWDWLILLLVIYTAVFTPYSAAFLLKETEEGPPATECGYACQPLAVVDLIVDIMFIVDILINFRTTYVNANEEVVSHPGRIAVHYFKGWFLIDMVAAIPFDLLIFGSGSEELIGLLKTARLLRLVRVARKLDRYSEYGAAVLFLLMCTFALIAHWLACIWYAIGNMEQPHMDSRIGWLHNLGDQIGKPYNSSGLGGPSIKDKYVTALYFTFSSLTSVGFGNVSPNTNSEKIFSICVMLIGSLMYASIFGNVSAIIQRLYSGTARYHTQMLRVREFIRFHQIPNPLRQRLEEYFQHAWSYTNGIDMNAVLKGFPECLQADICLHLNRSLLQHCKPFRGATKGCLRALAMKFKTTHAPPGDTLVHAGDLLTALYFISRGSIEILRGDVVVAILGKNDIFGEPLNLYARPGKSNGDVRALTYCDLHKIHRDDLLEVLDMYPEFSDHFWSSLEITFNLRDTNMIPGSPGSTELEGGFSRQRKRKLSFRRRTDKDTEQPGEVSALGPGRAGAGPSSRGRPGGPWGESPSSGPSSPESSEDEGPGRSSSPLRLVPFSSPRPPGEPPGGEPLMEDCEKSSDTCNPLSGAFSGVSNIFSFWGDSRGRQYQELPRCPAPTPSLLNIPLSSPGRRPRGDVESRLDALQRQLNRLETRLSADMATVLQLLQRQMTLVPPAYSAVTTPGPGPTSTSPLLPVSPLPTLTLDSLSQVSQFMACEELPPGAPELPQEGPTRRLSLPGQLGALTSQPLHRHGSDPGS
# Chain of hERG (KCNH2) (Q12809 whole entry): as above
structure (smiles),measurement,setting,value
CCc1cc(N2CC[C@@H](N)C2)nc(N)n1,EC50,Histamine H4 receptor [1],> 10000 nM
same,Kb,Histamine H4 receptor [2],12.6 nM
CN[C@@H]1CCN(c2nc(N)nc3c2CCCC3)C1,EC50,Histamine H4 receptor [1],> 10000 nM
same,Kb,Histamine H4 receptor [2],25.1 nM
CC(C)(C)c1cc(N2CC[C@@H](N)C2)nc(N)n1,EC50,Histamine H4 receptor [1],> 10000 nM
same,Kb,Histamine H4 receptor [2],5.01 nM
same,Ki,Histamine H4 receptor [3],9.4 nM
CN[C@@H]1CCN(c2cc(C3CC3)nc(N)n2)C1,EC50,Histamine H4 receptor [1],> 10000 nM
same,Kb,Histamine H4 receptor [2],7.94 nM
CN[C@@H]1CCN(c2cc(C3CCCC3)nc(N)n2)C1,EC50,Histamine H4 receptor [1],> 10000 nM
same,Kb,Histamine H4 receptor [2],0.251 nM
same,Ki,Histamine H4 receptor [3],1.1 nM
Nc1nc(C2CCCC2)cc(N2C[C@H]3NCCO[C@@H]3C2)n1 (racemic),EC50,Histamine H4 receptor [1],> 10000 nM
same,Kb,Histamine H4 receptor [2],126 nM
same,Ki,Histamine H4 receptor [3],56 nM
CN1CCN(C(=O)c2nc3c([nH]2)CCCC3)CC1,Ki,Histamine H4 receptor [3],39 nM
Nc1nc(C2CCCC2)cc(N2CCNCC2)n1,INH,[4],> 10 µM
same,EC50,Histamine H4 receptor [5],7.3 nM
same,Kb,Histamine H4 receptor [6],10 nM
same,half-life,[7],10.8 h
same,EC50,Histamine H4 receptor [1],> 10000 nM
same,C0,[8],1760 nM
same,Cmax,[9],1490 nM
same,AUC,[10],30.8 µM·h
same,Papp B→A,[11],16 ×10⁻⁶ cm/s
same,half-life,[12],9 h
same,clearance,[13],10.5 mL/min/kg
same,Vdss,Rattus norvegicus [14],3.1 L/kg
same,C0,[15],25000 nM
same,Kb,Histamine H4 receptor [2],0.316 nM
same,half-life,[16],9.01 h
same,bioavailability,[17],20.7%
same,Ki,Histamine H3 receptor,24 nM
same,Tmax,[18],4 h
same,bioavailability,[19],20%
same,bioavailability,[20],114%
same,Cmax,[21],310 nM
same,Tmax,[22],2 h
same,AUC,Canis familiaris [23],5.38 µM·h
same,Ki,Histamine H4 receptor [24],20 nM
same,half-life,[25],1.43 h
same,half-life,[26],> 1.67 h
same,half-life,[27],1.1 h
same,Vd,[28],2.7 L/kg
same,CL,Rattus norvegicus [29],7.03 mL/min/kg
same,inhibition at 3 µM,hERG (KCNH2),21%
same,half-life,[30],8.7 h
same,CL,Canis familiaris [31],353.2 mL/min/kg
same,Papp A→B,[32],32 ×10⁻⁶ cm/s
same,AUC,[33],20.6 µM·h
same,AUC,[34],8.2 µM·h
same,Ki,Histamine H4 receptor [3],1.2 nM
same,Vd,[35],24.4 L/kg
same,AUC,[36],5 µM·h
same,t1/2,Rattus norvegicus [37],2.2 h
same,Cmax,[38],600 nM
